Laboratory results taken from ChEMBL document CHEMBL1165988, “Dithiolopyrrolone antibiotic formation induced by adding valeric acid to the culture broth of Saccharothrix algeriensis” (2010).
Converted amounts (≈) assume the structure as drawn.

What was measured:
Assay type in all cases: functional
Fusarium equiseti = assay: Antimicrobial activity against Fusarium equiseti after 48 to 72 hrs by agar dilution method
Method in brief: (§1)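 Filamentous fungi and yeasts tested by conventional agar dilution on ISP2 medium to give MIC; plates incubated at 28 °C and read after 48-72 h; each test repeated four times.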

Candida albicans = assay: Antimicrobial activity against Candida albicans IPA 200 after 48 to 72 hrs by agar dilution method; method in brief: as §1
Salmonella enterica = assay: Antimicrobial activity against Salmonella enterica CIP 81.3 after 24 to 48 hrs by agar dilution method
Method in brief: (§2)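 MIC determined by conventional agar dilution on ISP2 medium; bacterial plates incubated at 37 °C and read for growth inhibition after 24-48 h; each test repeated four times.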

Fusarium verticillioides = assay: Antimicrobial activity against Fusarium moniliforme after 48 to 72 hrs by agar dilution method; method in brief: as §1
Escherichia coli = assay: Antimicrobial activity against Escherichia coli ATCC 10536 after 24 to 48 hrs by agar dilution method; method in brief: as §2
Aspergillus carbonarius = assay: Antimicrobial activity against Aspergillus carbonarius M333 after 48 to 72 hrs by agar dilution method; method in brief: as §1
Pseudomonas aeruginosa = assay: Antimicrobial activity against Pseudomonas aeruginosa CIP A22 after 24 to 48 hrs by agar dilution method; method in brief: as §2
Staphylococcus aureus = assay: Antimicrobial activity against Staphylococcus aureus CIP 7625 after 24 to 48 hrs by agar dilution method; method in brief: as §2
Fusarium graminearum = assay: Antimicrobial activity against Fusarium graminearum after 48 to 72 hrs by agar dilution method
Method in brief: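 Agar dilution MIC on ISP2 medium; fungal plates incubated 48-72 h at 28 °C; each test repeated four times.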

Umbelopsis ramanniana = assay: Antimicrobial activity against Mucor ramannianus NRRL 1829 after 48 to 72 hrs by agar dilution method; method in brief: as §1
Fusarium culmorum = assay: Antimicrobial activity against Fusarium culmorum after 48 to 72 hrs by agar dilution method; method in brief: as §1
Klebsiella pneumoniae = assay: Antimicrobial activity against Klebsiella pneumoniae CIP 82.91 after 24 to 48 hrs by agar dilution method; method in brief: as §2
Listeria monocytogenes = assay: Antimicrobial activity against Listeria monocytogenes CIP 82110 after 24 to 48 hrs by agar dilution method; method in brief: as §2
Bacillus subtilis = assay: Antimicrobial activity against Bacillus subtilis ATCC 6633 after 24 to 48 hrs by agar dilution method; method in brief: as §2
Fusarium oxysporum = assay: Antimicrobial activity against Fusarium oxysporum f.sp. lini (Foln 3-5) after 48 to 72 hrs by agar dilution method; method in brief: as §1
Saccharomyces cerevisiae = assay: Antimicrobial activity against Saccharomyces cerevisiae ATCC 4226 after 48 to 72 hrs by agar dilution method; method in brief: as §1
Heyndrickxia coagulans = assay: Antimicrobial activity against Bacillus coagulans CIP 6625 after 24 to 48 hrs by agar dilution method; method in brief: as §2
Micrococcus luteus = assay: Antimicrobial activity against Micrococcus luteus ATCC 9314 after 24 to 48 hrs by agar dilution method; method in brief: as §2
[1] = system: Agrobacterium tumefaciens; assay: Antimicrobial activity against Agrobacterium tumefaciens no. 2410 LB after 24 to 48 hrs by agar dilution method; method in brief: as §2
Penicillium expansum = assay: Antimicrobial activity against Penicillium expansum after 48 to 72 hrs by agar dilution method; method in brief: as §1

Compound	MIC (Fusarium equiseti) [µg/mL]	MIC (Candida albicans) [µg/mL]	MIC (Salmonella enterica) [µg/mL]	MIC (Fusarium verticillioides) [µg/mL]	MIC (Escherichia coli) [µg/mL]	MIC (Aspergillus carbonarius) [µg/mL]	MIC (Pseudomonas aeruginosa) [µg/mL]	MIC (Staphylococcus aureus) [µg/mL]	MIC (Fusarium graminearum) [µg/mL]	MIC (Umbelopsis ramanniana) [µg/mL]	MIC (Fusarium culmorum) [µg/mL]	MIC (Klebsiella pneumoniae) [µg/mL]	MIC (Listeria monocytogenes) [µg/mL]	MIC (Bacillus subtilis) [µg/mL]	MIC (Fusarium oxysporum) [µg/mL]	MIC (Saccharomyces cerevisiae) [µg/mL]	MIC (Heyndrickxia coagulans) [µg/mL]	MIC (Micrococcus luteus) [µg/mL]	MIC [1] [µg/mL]	MIC (Penicillium expansum) [µg/mL]
Cn1c2cssc-2c(NC=O)c1=O [FORMYLPYRROTHINE]	10 (≈ 46.7 µM)	75 (≈ 350 µM)	> 100	75 (≈ 350 µM)	40 (≈ 187 µM)	50 (≈ 233 µM)	> 100	2 (≈ 9.33 µM)	40 (≈ 187 µM)	10 (≈ 46.7 µM)	10 (≈ 46.7 µM)	> 100	20 (≈ 93.3 µM)	2 (≈ 9.33 µM)	30 (≈ 140 µM)	75 (≈ 350 µM)	2 (≈ 9.33 µM)	3 (≈ 14 µM)	> 100	3 (≈ 14 µM)
CCC(=O)Nc1c2sscc-2n(C)c1=O [AUREOTHRICIN]	20 (≈ 82.5 µM)	75 (≈ 310 µM)	> 100	75 (≈ 310 µM)	75 (≈ 310 µM)	40 (≈ 165 µM)	> 100	100 (≈ 413 µM)	75 (≈ 310 µM)	20 (≈ 82.5 µM)	20 (≈ 82.5 µM)	> 100	> 100	20 (≈ 82.5 µM)	40 (≈ 165 µM)	40 (≈ 165 µM)	20 (≈ 82.5 µM)	20 (≈ 82.5 µM)	> 100	20 (≈ 82.5 µM)
CCCCC(=O)Nc1c2sscc-2n(C)c1=O [VALERYLPYRROTHINE]	20 (≈ 74 µM)	20 (≈ 74 µM)	> 100	75 (≈ 277 µM)	> 100	20 (≈ 74 µM)	> 100	75 (≈ 277 µM)	75 (≈ 277 µM)	10 (≈ 37 µM)	20 (≈ 74 µM)	> 100	> 100	20 (≈ 74 µM)	50 (≈ 185 µM)	10 (≈ 37 µM)	20 (≈ 74 µM)	40 (≈ 148 µM)	> 100	20 (≈ 74 µM)
